Source: PubChem BioAssay
KCC2 mod: modulates chloride dependent transport by human KCC2 | Q9H2X9 | KCC2 cells, thallium flux FluoZin-2 fluorescence | B-score of Tl+ flux slope (higher = more flux/activation; lower = inhibition) at 10 µM | 190,000 compounds, 2.2% hits;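 active = thallium flux slope and its plate-corrected score both differing from the plate sample mean at a set confidence after two filtering rounds, in either direction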;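 also: slope of fluorescence scaled to starting intensity during 10 to 20 s after thallium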
Target sequence (Q9H2X9 whole entry, looked up): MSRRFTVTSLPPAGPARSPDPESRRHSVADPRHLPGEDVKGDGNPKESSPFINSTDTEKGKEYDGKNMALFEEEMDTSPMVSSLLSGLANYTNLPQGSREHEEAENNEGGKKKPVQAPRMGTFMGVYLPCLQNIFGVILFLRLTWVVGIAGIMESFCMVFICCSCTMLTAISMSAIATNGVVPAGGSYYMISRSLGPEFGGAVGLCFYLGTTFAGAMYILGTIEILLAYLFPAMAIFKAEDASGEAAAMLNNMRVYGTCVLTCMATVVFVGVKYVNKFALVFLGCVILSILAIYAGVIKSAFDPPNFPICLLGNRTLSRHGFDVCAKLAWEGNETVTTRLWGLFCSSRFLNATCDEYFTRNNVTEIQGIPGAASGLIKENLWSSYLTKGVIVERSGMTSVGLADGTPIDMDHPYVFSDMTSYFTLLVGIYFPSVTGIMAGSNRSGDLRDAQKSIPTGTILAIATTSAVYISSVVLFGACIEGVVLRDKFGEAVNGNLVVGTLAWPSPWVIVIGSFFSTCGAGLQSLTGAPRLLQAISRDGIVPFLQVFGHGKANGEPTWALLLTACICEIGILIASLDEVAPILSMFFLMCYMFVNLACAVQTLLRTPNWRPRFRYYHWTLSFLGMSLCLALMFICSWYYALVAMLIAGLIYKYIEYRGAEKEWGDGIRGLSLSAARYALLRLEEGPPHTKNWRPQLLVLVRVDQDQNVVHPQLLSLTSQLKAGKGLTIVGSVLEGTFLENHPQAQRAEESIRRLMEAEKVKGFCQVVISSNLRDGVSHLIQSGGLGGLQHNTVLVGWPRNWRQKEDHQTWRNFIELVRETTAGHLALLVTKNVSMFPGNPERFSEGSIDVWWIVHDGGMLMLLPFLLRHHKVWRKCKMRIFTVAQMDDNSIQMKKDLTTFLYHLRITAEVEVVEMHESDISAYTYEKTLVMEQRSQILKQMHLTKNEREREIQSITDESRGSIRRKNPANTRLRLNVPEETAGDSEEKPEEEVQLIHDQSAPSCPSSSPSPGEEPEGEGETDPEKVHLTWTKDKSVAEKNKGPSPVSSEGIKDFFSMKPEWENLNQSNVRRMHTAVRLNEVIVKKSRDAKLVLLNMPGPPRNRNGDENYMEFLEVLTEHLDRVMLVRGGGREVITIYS
WT yeast gro inh: growth inhibition of WT yeast, mitochondrial fusion screen. mitochondrial fusion phenotypic screen, WT strain. inhibition, % at 10 µM. 190,000 compounds, 2.1% hits. AID 1362; in the data active = inhibition above about 58%; tested in S. cerevisiae
Diaph inh CS: diaphorase inhibition or chemical oxidation counter-screen; diaphorase resazurin-to-resorufin fluorescence, NADH, 16 min; bacterial (C. kluyveri) enzyme, not human; inhibition, % at 20 µM; 190,000 compounds, 0.69% hits;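 active = primary screen inhibition at 20 µM above a set limit, cut at about 50% in these data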
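Benchmarks: positive control wells lacking NADH, neutral wells with DMSO only. System: bacterial diaphorase enzyme (C. kluyveri). Input: 0.14 U/mL diaphorase, enzyme working solution. Detection: resorufin fluorescence, excitation 544 nm, emission 590 nm. Times: 16-min room-temperature incubation before reading.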
Diaph act CS: activates diaphorase or chemically reduces, flagging diaphorase assay artifacts | Diaphorase/resazurin coupled assay, resorufin fluorescence, 16 min; stronger effect = higher value; 1 = vehicle wells, 0 = NADH-free wells | activation factor at 20 µM | 190,000 compounds, 0.005% hits | AID 1229;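 active = diaphorase activity raised at least twofold by the compound at 20 µM; inactive = activation factor below 2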
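Test system: Clostridium kluyveri diaphorase, purified enzyme. Buffer or medium: 50 mM HEPES pH 7.4 buffer plus MgCl2 and Tween 20. Also added: 0.114 mM NADH and 0.1 mM resazurin, final amounts. Dosing: compound 20 µM once, DMSO 1%. Schedule: 16 min enzyme reaction, ambient temperature. Detection: fluorescence of resorufin, 544 nm excitation, 590 nm emission.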
ROMK primary: modulates human ROMK potassium channel activity; B-score at 10 µM; 130,000 compounds, 2% hits; AID 1918; Tet-inducible ROMK, thallium flux fluorescence; actives lie on both sides;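 active = signal ratio slope over the read window, or its plate-corrected B-score, at least 3 SD from the plate mean, either direction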;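 also: B-score of the F/F0 ratio slope over 7 to 12 s after thallium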
Lmaj promast: reduces viability of Leishmania major promastigotes; resazurin fluorescence viability; inhibition, % at 10 µM; 200,000 compounds, 9% hits; AID 1063; in the data active = inhibition above about 50%;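 also: promastigotes grown with compound for 44 hours at 28 °C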
Numbers stand for hits. Most compounds without a hit are left out; they make up all but 12% or so of the library.

For O=S(=O)(Nc1nc2ccccc2nc1Cl)c1ccc(Cl)cc1 the results were KCC2 mod inactive, WT yeast gro inh inactive, Diaph inh CS inactive, Diaph act CS inactive, ROMK primary inactive and Lmaj promast inactive.
For COc1ccc(-c2n[nH]c(=S)n2/N=C/c2cccn2C)cc1 the results were KCC2 mod inactive.
`CCCSc1cc(N2CCN(C)CC2)nc(-c2ccc(OC)cc2)n1` gave KCC2 mod inactive, WT yeast gro inh 95, Diaph inh CS inactive, Diaph act CS inactive, ROMK primary inactive and Lmaj promast inactive.
`COc1cc2c(cc1OC)C(C1C(=O)CC(C)CC1=O)N(C(=O)CCl)CC2` (configuration not stated) gave KCC2 mod inactive, WT yeast gro inh inactive, Diaph inh CS inactive, Diaph act CS inactive and Lmaj promast inactive.
`CCN(CC)CCOc1ccc(/C(=C(/Cl)c2ccccc2)c2ccccc2)cc1` gave KCC2 mod inactive, WT yeast gro inh 98, Diaph inh CS inactive, Diaph act CS inactive, ROMK primary inactive and Lmaj promast 100.
For COc1cccc2cc(-c3nc4ccccc4o3)c(=O)oc12 the results were KCC2 mod inactive, WT yeast gro inh inactive, Diaph inh CS inactive, Diaph act CS inactive and Lmaj promast 58.
`CSc1ccccc1NC(=O)c1cc2ncc(Br)cn2n1` gave KCC2 mod inactive, WT yeast gro inh inactive, Diaph inh CS inactive, Diaph act CS inactive, ROMK primary inactive and Lmaj promast inactive.
Cc1cc(OCC(=O)N(C(C)C)C(C)C)ccc1Cl was read as KCC2 mod inactive, WT yeast gro inh inactive, Diaph inh CS inactive, Diaph act CS inactive and Lmaj promast inactive.
OC(COc1ccc2c(c1)OCO2)CN1CCN(c2ccc(F)cc2)CC1 (configuration not stated) was read as KCC2 mod inactive, WT yeast gro inh inactive, Diaph inh CS inactive, Diaph act CS inactive, ROMK primary inactive and Lmaj promast 53.
Cc1c(C(=O)NC(=S)Nc2ccc(NC(=O)c3cccs3)cc2)cccc1[N+](=O)[O-] was read as KCC2 mod inactive and Lmaj promast 98.
`S=C(N/N=C/c1ccccc1Cl)Nc1ccccc1` gave KCC2 mod 16, WT yeast gro inh inactive, Diaph inh CS inactive, Diaph act CS inactive and Lmaj promast inactive.
Screening Cc1onc(-c2ccccc2Cl)c1C(=O)NCCCN1CCOCC1 returned WT yeast gro inh inactive, Diaph inh CS inactive, Diaph act CS inactive, ROMK primary inactive and Lmaj promast 53.1.
`FC(F)(F)c1cccc(NC(=S)N2CCCCCC2)c1` gave KCC2 mod inactive, WT yeast gro inh inactive, Diaph inh CS inactive, Diaph act CS inactive, ROMK primary inactive and Lmaj promast inactive.
`COc1ccc(OC)c(C2C(C#N)=C(N)Oc3cc(N)ccc32)c1` (configuration not stated) gave KCC2 mod inactive, WT yeast gro inh inactive, Diaph inh CS inactive, Diaph act CS inactive and Lmaj promast inactive.
`COc1cc(/C=C/C(=O)OCC(=O)NC(=O)NC(C)C)ccc1O` gave KCC2 mod inactive.
For OCCC1CN(Cc2cccnc2)CCN1CCc1ccccc1 (configuration not stated) the results were KCC2 mod inactive, WT yeast gro inh inactive, Diaph inh CS inactive, Diaph act CS inactive, ROMK primary inactive and Lmaj promast inactive.
`Cc1cc(=O)n2c3ccccc3n(CC(O)CN3CCC(C)CC3)c2c1C#N` (configuration not stated) gave KCC2 mod inactive, WT yeast gro inh inactive, Diaph inh CS inactive, Diaph act CS inactive and Lmaj promast inactive.
`NC(=O)CSc1ccc(-c2ccc(F)cc2)nn1` gave KCC2 mod inactive, WT yeast gro inh inactive, Diaph inh CS inactive, Diaph act CS inactive, ROMK primary inactive and Lmaj promast inactive.
Screening Cc1ccc(/C(N)=N/OC(=O)c2ccc(Cl)cc2Cl)cc1 returned KCC2 mod inactive, WT yeast gro inh inactive, Diaph inh CS inactive, Diaph act CS inactive, ROMK primary inactive and Lmaj promast 84.6.
Screening C/C(=N\Nc1nc(-c2ccccc2)cs1)c1cccs1 returned KCC2 mod inactive, WT yeast gro inh inactive, Diaph inh CS inactive, Diaph act CS inactive and Lmaj promast 79.2.
`Cc1cccc(Cc2c(C)nc3c(C(=O)NCc4ccco4)cnn3c2C)c1` gave KCC2 mod inactive, WT yeast gro inh inactive, Diaph inh CS inactive, Diaph act CS inactive, ROMK primary inactive and Lmaj promast inactive.
CSc1ccc(CN2CCCC(CNC(=O)c3ccc(F)cc3)C2)cc1 (configuration not stated) was read as WT yeast gro inh inactive, Diaph inh CS inactive, Diaph act CS inactive, ROMK primary inactive and Lmaj promast 84.
For Cc1cccc(C(=O)NC(=S)NNC(=O)c2cccs2)c1 the results were KCC2 mod 34, WT yeast gro inh inactive, Diaph inh CS inactive, Diaph act CS inactive and Lmaj promast inactive.
Cn1c(=O)c(C(=O)Nc2ccccc2S(N)(=O)=O)c(O)c2ccccc21 was read as KCC2 mod inactive and ROMK primary inactive.
`COc1ccc(NC(=O)c2ccc(Cl)c(NC(=O)c3ccncc3)c2)cc1` gave WT yeast gro inh inactive, Diaph inh CS inactive, Diaph act CS inactive and Lmaj promast 76.
Screening COc1ccc(-c2nn(-c3ccccc3)cc2/C=N/NC(=O)c2ccc3c(c2)OCO3)cc1 returned KCC2 mod inactive, WT yeast gro inh inactive, Diaph inh CS inactive, Diaph act CS inactive, ROMK primary inactive and Lmaj promast inactive.
Cc1cc(C)cc(-n2c(C)cc(C(=O)CSc3nnnn3C)c2C)c1 was read as KCC2 mod inactive, WT yeast gro inh inactive, Diaph inh CS inactive, Diaph act CS inactive, ROMK primary inactive and Lmaj promast 91.4.
For CC(C)(C)c1csc(NC(=O)c2ccc3nccnc3c2)n1 the results were KCC2 mod inactive, WT yeast gro inh inactive, Diaph inh CS inactive, Diaph act CS inactive and Lmaj promast inactive.
For COc1cccc(-c2cc(C(=O)Nc3c(C)nn(Cc4ccccc4)c3C)no2)c1 the results were KCC2 mod inactive, WT yeast gro inh inactive, Diaph inh CS inactive, Diaph act CS inactive and Lmaj promast inactive.
Clc1ccccc1CN1CCN(CCCc2ccccc2)CC1 was read as KCC2 mod inactive, WT yeast gro inh inactive, Diaph inh CS inactive, Diaph act CS inactive, ROMK primary inactive and Lmaj promast 93.
`Cc1ccnc(SCc2cc(=O)c(OC(=O)c3ccc(Cl)c([N+](=O)[O-])c3)co2)n1` gave KCC2 mod inactive, WT yeast gro inh inactive, Diaph inh CS inactive, Diaph act CS inactive, ROMK primary inactive and Lmaj promast 96.
CC1CCN(CCCCOc2ccc([N+](=O)[O-])cc2)CC1 was read as WT yeast gro inh inactive, Diaph inh CS inactive, Diaph act CS inactive and Lmaj promast 91.
